Data reported in ChEMBL document CHEMBL3272114, “Antimalarials. 10. Synthesis of 4-substituted primaquine analogues as candidate antimalarials” (J Med Chem, 1977).
The source made the active and inactive calls. The rule behind the calls is not given here.

Columns and labels:
Plasmodium berghei [1] = test: Antimalarial activity against Plasmodium berghei infected in mouse assessed as change in mean survival time at 80 mg/kg, sc by Rane test; type: functional; conditions: route subcutaneous
Outline: (§1)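 Mice were infected with P. berghei 3 days before drug. The compound was usually given subcutaneously in sesame or peanut oil at 20 to 640 mg/kg. Activity was read as the extension of mean survival time (ΔMST, days) of treated mice over infected controls.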

Plasmodium berghei [2] = test: Antimalarial activity against Plasmodium berghei infected in mouse assessed as change in mean survival time at 160 mg/kg, sc by Rane test; type: functional; conditions: route subcutaneous; outline: as §1
Plasmodium berghei [3] = test: Antimalarial activity against Plasmodium berghei infected in mouse assessed as change in mean survival time at 320 mg/kg, sc by Rane test; type: functional; conditions: route subcutaneous; outline: as §1
Plasmodium berghei [4] = test: Antimalarial activity against Plasmodium berghei infected in mouse assessed as disease cure at 640 mg/kg, sc by Rane test; type: functional, organism-based; set-up: dose 640 mg/kg
Mus musculus [5] = test: Toxicity in mouse infected with Plasmodium berghei assessed as animal death at 640 mg/kg, sc; type: organism-based; set-up: dose 640 mg/kg, route subcutaneous; conditions: in vivo
Plasmodium cynomolgi [6] = test: Antimalarial activity against Plasmodium cynomolgi infected in rhesus monkey assessed as disease cure at 1 mg/kg administered daily for 7 days; type: functional, organism-based; set-up: dose 1 mg/kg
Outline: (§2)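 Rhesus monkeys infected with P. cynomolgi, dosed once daily for 7 days at each listed mg/kg level. Cures were recorded as the number of monkeys cured over the number treated.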

Plasmodium cynomolgi [7] = test: Antimalarial activity against Plasmodium cynomolgi infected in rhesus monkey assessed as disease cure at 0.5 mg/kg administered daily for 7 days; type: functional, organism-based; set-up: dose 0.5 mg/kg; outline: as §2
Plasmodium cynomolgi [8] = test: Antimalarial activity against Plasmodium cynomolgi infected in rhesus monkey at 0.25 mg/kg administered daily for 7 days; type: functional, organism-based; set-up: dose 0.25 mg/kg; outline: as §2
Plasmodium berghei [9] = test: Antimalarial activity against Plasmodium berghei infected in mouse assessed as change in mean survival time at 20 mg/kg, sc by Rane test; type: functional; conditions: route subcutaneous; outline: as §1
Plasmodium berghei [10] = test: Antimalarial activity against Plasmodium berghei infected in mouse assessed as change in mean survival time at 40 mg/kg, sc by Rane test; type: functional; conditions: route subcutaneous; outline: as §1
Plasmodium berghei [11] = test: Antimalarial activity against Plasmodium berghei infected in mouse assessed as disease cure at 160 mg/kg, sc by Rane test; type: functional, organism-based; set-up: dose 160 mg/kg
Plasmodium berghei [12] = test: Antimalarial activity against Plasmodium berghei infected in mouse assessed as disease cure at 320 mg/kg, sc by Rane test; type: functional, organism-based; set-up: dose 320 mg/kg
Plasmodium cynomolgi [13] = test: Antimalarial activity against Plasmodium cynomolgi infected in rhesus monkey at 1 mg/kg administered daily for 7 days; type: functional, organism-based; set-up: dose 1 mg/kg
Mus musculus [14] = test: Toxicity in mouse infected with Plasmodium berghei assessed as animal death at 160 mg/kg, sc; type: organism-based; set-up: dose 160 mg/kg, route subcutaneous; conditions: in vivo
Mus musculus [15] = test: Toxicity in mouse infected with Plasmodium berghei assessed as animal death at 320 mg/kg, sc; type: organism-based; set-up: dose 320 mg/kg, route subcutaneous; conditions: in vivo
Plasmodium berghei [16] = test: Antimalarial activity against Plasmodium berghei infected in mouse assessed as change in mean survival time at 640 mg/kg, sc by Rane test; type: functional; conditions: route subcutaneous; outline: as §1
Plasmodium cynomolgi [17] = test: Antimalarial activity against Plasmodium cynomolgi infected in rhesus monkey at 0.50 mg/kg administered daily for 7 days; type: functional, organism-based; set-up: dose 0.5 mg/kg

With `COc1cc(NC(C)CCCN)c2nccc(C)c2c1` (centres undefined) as the compound, how does the MST (Plasmodium berghei [1]) read?
Its MST is 5.5 days.

And the MST (Plasmodium berghei [2])?
Its MST is 9 days.

And the MST (Plasmodium berghei [3])?
The MST was 10.1 days.

And the Activity (Plasmodium berghei [4])?
Its Activity is “Active”.

What about the Activity (Mus musculus [5]) of the same compound?
Its Activity is “Toxic”.

And the Activity (Plasmodium cynomolgi [6])?
The Activity was “Active”.

And the Activity (Plasmodium cynomolgi [7])?
Its Activity is “Active”.

Which results are given for `COc1cc(NCCCN)c2nccc(C)c2c1.Cl`?
MST (Plasmodium berghei [2]): 3.9 days; MST (Plasmodium berghei [3]): 5.5 days; Activity (Mus musculus [5]): Toxic; Activity (Plasmodium cynomolgi [8]): inactive

Which results are given for `COc1cc([N+](=O)[O-])c2nccc(Oc3ccc(Cl)cc3)c2c1`?
MST (Plasmodium berghei [9]): 3.5 days; MST (Plasmodium berghei [10]): 6.1 days; MST (Plasmodium berghei [1]): 10.1 days; Activity (Plasmodium berghei [11]): Active; Activity (Plasmodium berghei [12]): Active; Activity (Plasmodium berghei [4]): Active; Activity (Mus musculus [5]): Non-toxic; Activity (Plasmodium cynomolgi [13]): inactive

`COc1cc(NC(C)CCCN)c2ncccc2c1` (centres undefined) [PRIMAQUINE] was tested. Which MST (Plasmodium berghei [10]) did it give?
The MST was 5 days.

And the MST (Plasmodium berghei [1])?
The MST was 9.4 days.

And the Activity (Mus musculus [14])?
The Activity was “Toxic”.

What about the Activity (Mus musculus [15]) of the same compound?
The Activity was “Toxic”.

And the Activity (Mus musculus [5])?
Its Activity is “Toxic”.

What about the Activity (Plasmodium cynomolgi [8]) of the same compound?
Its Activity is “inactive”.

And the Activity (Plasmodium cynomolgi [6])?
Its Activity is “Active”.

`COc1cc(NC(C)CCCN)c2nccc(SC)c2c1` (centres undefined) was tested. Which MST (Plasmodium berghei [9]) did it give?
Its MST is 0.1 days.

And the MST (Plasmodium berghei [10])?
The MST was 0.1 days.

And the MST (Plasmodium berghei [1])?
The MST was 1.3 days.

And the MST (Plasmodium berghei [2])?
The MST was 3.5 days.

What about the MST (Plasmodium berghei [3]) of the same compound?
The MST was 6.7 days.

And the MST (Plasmodium berghei [16])?
The MST was 8.1 days.

What about the Activity (Plasmodium berghei [12]) of the same compound?
Its Activity is “inactive”.

And the Activity (Plasmodium berghei [4])?
The Activity was “inactive”.

What about the Activity (Plasmodium cynomolgi [13]) of the same compound?
The Activity was “inactive”.

What does the source list for `COc1cc(NC(C)CCCCN)c2nccc(C)c2c1.O=P(O)(O)O` (centres undefined)?
MST (Plasmodium berghei [9]): 5.8 days; MST (Plasmodium berghei [10]): 7 days; MST (Plasmodium berghei [1]): 10.4 days; Activity (Plasmodium berghei [11]): Active; Activity (Plasmodium berghei [12]): Active; Activity (Plasmodium berghei [4]): Active; Activity (Mus musculus [5]): Non-toxic; Activity (Plasmodium cynomolgi [17]): inactive; Activity (Plasmodium cynomolgi [6]): Active
